Inconclusive results are not listed.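 How the source made its calls, unless noted: active means viability at or below 27.92% in each of two runs, the all-compound median minus 4 SD; inconclusive means no clear call, values can overlap the other calls; inactive means the rest.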
How the values were obtained:
[1] = S. cerevisiae growth inhibition in permissive medium (OD615), pilot counter-assay for S. cerevisiae lifespan shortening project, permissive growth control (AID 705;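 active means growth inhibition above 25% in both replicates, a cutoff set 3 SD above the mean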); conditions: OD615, 24 h, at 10 µM, hits give high values
In short: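 System – S. cerevisiae with engineered DeaD lifespan system · Buffer or medium – SC raffinose/galactose permissive medium · Schedule – cells pre-grown 4 h, then 24 h compound exposure, 30 °C humidified · Technique – culture turbidity as optical density at 615 nm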

[2] = S. cerevisiae growth inhibition in restrictive medium, OD615, pilot screen, restrictive growth control, yeast lifespan reduction project (AID 706;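 active means growth inhibition above a set limit, 3 SD over mean compound inhibition, in both replicates, cut at about 43% in these data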;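 further: modified DeaD lifespan yeast strain shifted to restrictive glucose medium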); conditions: OD615, 48 h, at 10 µM, hits give high values
In short: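 Material: engineered S. cerevisiae DeaD strain / Medium: glucose-based CSMM-D restrictive medium / Compound: single dose of 10 µM compound final, 0.25% DMSO / Timing: 4 h pre-incubation, 48 h exposure at 30 °C / Technique: OD615 absorbance reading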

[3] = doxorubicin toxicity protection in MRP-1 cells – H69AR cells, CellTiter-Glo, duplicate, MRP-1 activator project, pilot screen (AID 807;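 active means viability increase at or above a cutoff of the median across tested compounds plus 3 SD, cut at about 8.5% in these data, passing the limit was not always enough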;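 further: compound pretreatment 18-22 h then 72 h combined with doxorubicin; 0% = doxorubicin alone and 100% = vehicle without doxorubicin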); conditions: H69AR viability with doxorubicin, CellTiter-Glo luminescence; at 10 µM; hits give high values
[4] = viability of HCT116 without oncogenic beta-catenin – human colon tumor cells, pilot screen (AID 823;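 active means cell viability at or below a set limit in both duplicate runs, the limit being the all-compound median minus 4 SD, cut at about 23% in these data, passing the limit was not always enough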;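 further: 0% = wells killed by 20 µM Hyamine and 100% = untreated DMSO cell wells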); conditions: HCT116 beta-catenin knockout viability, CellTiter-Glo, 60 h; at 10 µM; hits give low values
[5] = viability of PTEN-null HCT116 cells – cell-based, HCT116 clonal line, CellTiter-Glo, pilot screen (AID 824); conditions: HCT116 PTEN-deleted viability, 60 h, at 10 µM, hits give low values;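 further: 0% = 20 µM Hyamine control and 100% = vehicle cell control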
[6] = RAM signaling pathway blockade in yeast – S. cerevisiae, Pdr1DBD-CYC8 efflux-inhibited sensitized strain, primary screen (AID 1298;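 active means RAM network inhibition above 8.4% in each of two replicates, 3 SD over the compound average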;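 further: 0% = DMSO untreated cells without growth and 100% = 10 µM 1-NA-PP1 full growth; higher means more yeast growth rescued from 5-FOA killing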); conditions: S. cerevisiae cbk1-as DSE1-URA3 strain, 5-FOA growth OD615, 2 d; at 50 µM; hits give high values

Cn1c(Cn2c(=O)sc3ccccc32)nnc1SCc1ccccc1
inactive: growth inhibition [1] -3.71% | growth inhibition [2] -6.89% | viability increase [3] 0.76% | viability [4] 72.9% | viability [5] 71.2% | RAM network inhibition [6] 4.4%

O=C(CCc1nc2ccccc2[nH]1)Nc1ccc2c(c1)OCCO2
inactive: growth inhibition [1] -17.1% | growth inhibition [2] -18.4% | viability increase [3] -2.36% | viability [4] 94.2% | viability [5] 94.8% | RAM network inhibition [6] 0.89%

Cc1ccc(Nc2ncnc3nc[nH]c23)cc1Cl
inactive: growth inhibition [1] 1.92% | growth inhibition [2] 31.3% | viability increase [3] -1.76% | viability [4] 105% | viability [5] 90.8% | RAM network inhibition [6] 4.7%

CCOc1cc(-c2nc(-c3ccc(OC)cc3)no2)cc(OCC)c1OCC
inactive: growth inhibition [1] -4.43% | growth inhibition [2] -2.33% | viability increase [3] -3.25% | viability [4] 93.9% | viability [5] 89.5% | RAM network inhibition [6] 9.91%

CCn1c(=O)c2cc(C(=O)NCc3cccs3)sc2c2ccccc21
inactive: growth inhibition [1] -11.3% | growth inhibition [2] -8.09% | viability increase [3] -5.17% | viability [4] 102% | viability [5] 95.9% | RAM network inhibition [6] 4.3%

CCOc1ccc(-n2nnc3c(=O)n(CC(=O)N4CCCc5ccccc54)cnc32)cc1
inactive: growth inhibition [1] -3.47% | growth inhibition [2] -10.2% | viability increase [3] -0.3% | viability [4] 85.3% | viability [5] 84% | RAM network inhibition [6] 2.69%

CCCc1cc(C(=O)NCCc2ccc(OC)c(OC)c2)no1
inactive: growth inhibition [1] 1.33% | growth inhibition [2] 4.92% | viability increase [3] -1.89% | viability [4] 106% | viability [5] 97.2% | RAM network inhibition [6] 3.29%

CCSC1=C(C#N)C(c2cccc(O)c2)CC(=O)N1 (stereo not given)
inactive: growth inhibition [1] -2.26% | growth inhibition [2] -11% | viability increase [3] -1.66% | viability [4] 98.2% | viability [5] 97.1% | RAM network inhibition [6] 3.85%

Cc1cc(=S)cc(C)n1CCCn1ccnc1
inactive: growth inhibition [1] -1.13% | growth inhibition [2] -26.5% | viability increase [3] -0.81% | viability [4] 103% | viability [5] 99.7% | RAM network inhibition [6] 3.26%

Cc1ccc(C2CC(=O)NC(SCCC(C)C)=C2C#N)cc1 (stereo not given)
inactive: growth inhibition [1] -9.08% | growth inhibition [2] -2.19% | viability increase [3] -4.1% | viability [4] 96.8% | viability [5] 78.9% | RAM network inhibition [6] 9.74%

CCC(C)(C(=O)NC1CCCC1)N(CC1CCCO1)C(=O)CNC(=O)c1ccccc1 (stereo not given)
inactive: growth inhibition [1] -6.16% | growth inhibition [2] -12.3% | viability increase [3] -2.92% | viability [4] 98.2% | viability [5] 93% | RAM network inhibition [6] 1.24%

Cn1c(Cn2c(=O)sc3ccccc32)nnc1SCC(=O)Nc1ccc(F)cc1
inactive: growth inhibition [1] -6.3% | growth inhibition [2] -13.1% | viability increase [3] -0.7% | viability [4] 105% | viability [5] 97.8% | RAM network inhibition [6] 5.95%

COc1ccccc1-c1cc(C(F)(F)F)nc(N2CCOCC2)n1
inactive: growth inhibition [1] -8.95% | growth inhibition [2] -13.9% | viability increase [3] -0.29% | viability [4] 78.8% | viability [5] 82.5% | RAM network inhibition [6] 7.23%

CCCCCCSc1cc(C)nc2ncnn12
inactive: growth inhibition [1] -19% | growth inhibition [2] 2.92% | viability increase [3] -0.06% | viability [4] 93.6% | viability [5] 83.2% | RAM network inhibition [6] 0.21%

CC(C)c1ccc(OC(=O)NCCO)cc1
inactive: growth inhibition [1] 4.54% | growth inhibition [2] -4.21% | viability increase [3] 0.33% | viability [4] 98.9% | viability [5] 104% | RAM network inhibition [6] 4.79%

COc1cc(OC)c(NS(=O)(=O)c2coc(C(N)=O)c2)cc1Cl
inactive: growth inhibition [1] -4.63% | growth inhibition [2] -4.55% | viability increase [3] -3.53% | viability [4] 105% | viability [5] 95.8% | RAM network inhibition [6] 6.88%

Cc1cc(Nc2cccc(Cl)c2)n2ncnc2n1
inactive: growth inhibition [1] -2.62% | growth inhibition [2] 7.42% | viability increase [3] -2.08% | viability [4] 95.9% | viability [5] 98.7% | RAM network inhibition [6] 1.67%

O=C(Nc1nc(-c2nc3ccccc3s2)cs1)C1COc2ccccc2O1 (stereo not given)
inactive: growth inhibition [1] 2.93% | growth inhibition [2] -0.5% | viability increase [3] -2.5% | viability [4] 96.8% | viability [5] 91.3% | RAM network inhibition [6] 2.13%

O=C(Nc1nc2c(s1)CCCC2)c1cccnc1
inactive: growth inhibition [1] -5.66% | growth inhibition [2] -5.07% | viability increase [3] 0.28% | viability [4] 100% | viability [5] 92.2% | RAM network inhibition [6] 1.3%

CN1C(=O)c2cccc(NC(=O)CCc3ccccc3)c2C1=O
inactive: growth inhibition [1] -6.67% | growth inhibition [2] 1.67% | viability increase [3] 0.13% | viability [4] 99% | viability [5] 93% | RAM network inhibition [6] 1.84%
